# Reference: ChEMBL document CHEMBL4689842, “EUbOPEN Chemogenomics Library wave 1” (2021)
# System: HEK-293T
# Assay: Multiplex assay against HEK293T;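 for Population Tubulin-Different-Phenotype (%): share of the cells with healthy nuclei that show this phenotype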
# Type: toxicity, cell-based
# Details: human
# Summary of the method: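 Compound was added to live cells that had been stained at seeding with Hoechst33342, BioTracker Green Microtubule Cytoskeleton Dye, MitoTracker Red and Annexin V Alexa Fluor 680, and imaging followed on a CQ1 microscope at 37°C and 5% CO2. CellPathfinder machine-learning gating divided cells into Hoechst high-intensity objects or normal cells, normal cells into healthy, pyknosed or fragmented nuclei, and pyknosed cells into mitotic or apoptotic. Tubulin, mitochondrial-mass and membrane-permeability phenotypes are per cents of healthy-nucleus cells.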
# [1] = 12 h, 1 µM, compound concentration 1 uM, replicate 1
# [2] = 12 h, 1 µM, compound concentration 1 uM, replicate 2
# [3] = 12 h, 10 µM, compound concentration 10 uM, replicate 1
# [4] = 12 h, 10 µM, compound concentration 10 uM, replicate 2
# [5] = 24 h, 1 µM, compound concentration 1 uM, replicate 1
# [6] = 24 h, 1 µM, compound concentration 1 uM, replicate 2
# [7] = 24 h, 10 µM, compound concentration 10 uM, replicate 1
# [8] = 24 h, 10 µM, compound concentration 10 uM, replicate 2
# [9] = 48 h, 1 µM, compound concentration 1 uM, replicate 1
# [10] = 48 h, 1 µM, compound concentration 1 uM, replicate 2
# [11] = 48 h, 10 µM, compound concentration 10 uM, replicate 1
# [12] = 48 h, 10 µM, compound concentration 10 uM, replicate 2
smiles,measurement,setting,value
Cc1c(P(=S)(c2ccccc2)c2ccccc2)n2ccccc2[n+]1C/C=C/c1ccccc1.[Br-],Population Apoptotic (%),[1],65%
same,Population Fragmented Nuclei (%),[1],12%
same,Population Healthy Nuclei (%),[1],24%
same,Population Hoechst High Intensity Objects (%),[1],17%
same,Population Membrane Permeable-Phenotype (%),[1],6%
same,Population Mitochondria Different-Phenotype (%),[1],93%
same,Population Mitotic Cells (%),[1],34%
same,Population Normal (%),[1],82%
same,Population Pyknosed Nuclei (%),[1],62%
same,Population Tubulin-Different-Phenotype (%),[1],83%
same,Total Cell Count,[1],211
same,Population Apoptotic (%),[2],86%
same,Population Fragmented Nuclei (%),[2],6%
same,Population Healthy Nuclei (%),[2],30%
same,Population Hoechst High Intensity Objects (%),[2],5%
same,Population Membrane Permeable-Phenotype (%),[2],0%
same,Population Mitochondria Different-Phenotype (%),[2],87%
same,Population Mitotic Cells (%),[2],13%
same,Population Normal (%),[2],94%
same,Population Tubulin-Different-Phenotype (%),[2],77%
same,Total Cell Count,[2],138
same,Population Apoptotic (%),[3],34%
same,Population Fragmented Nuclei (%),[3],31%
same,Population Healthy Nuclei (%),[3],2%
same,Population Hoechst High Intensity Objects (%),[3],21%
same,Population Membrane Permeable-Phenotype (%),[3],14%
same,Population Mitochondria Different-Phenotype (%),[3],28%
same,Population Mitotic Cells (%),[3],65%
same,Population Normal (%),[3],78%
same,Population Pyknosed Nuclei (%),[3],65%
same,Population Tubulin-Different-Phenotype (%),[3],100%
same,Total Cell Count,[3],398
same,Population Apoptotic (%),[4],82%
same,Population Fragmented Nuclei (%),[4],9%
same,Population Healthy Nuclei (%),[4],6%
same,Population Hoechst High Intensity Objects (%),[4],14%
same,Population Membrane Permeable-Phenotype (%),[4],0%
same,Population Mitochondria Different-Phenotype (%),[4],54%
same,Population Mitotic Cells (%),[4],17%
same,Population Normal (%),[4],85%
same,Population Pyknosed Nuclei (%),[4],84%
same,Population Tubulin-Different-Phenotype (%),[4],90%
same,Total Cell Count,[4],192
same,Population Apoptotic (%),[5],62%
same,Population Fragmented Nuclei (%),[5],20%
same,Population Healthy Nuclei (%),[5],18%
same,Population Hoechst High Intensity Objects (%),[5],19%
same,Population Membrane Permeable-Phenotype (%),[5],3%
same,Population Mitochondria Different-Phenotype (%),[5],90%
same,Population Mitotic Cells (%),[5],37%
same,Population Normal (%),[5],80%
same,Population Pyknosed Nuclei (%),[5],61%
same,Population Tubulin-Different-Phenotype (%),[5],87%
same,Total Cell Count,[5],217
same,Population Apoptotic (%),[6],88%
same,Population Fragmented Nuclei (%),[6],6%
same,Population Healthy Nuclei (%),[6],41%
same,Population Hoechst High Intensity Objects (%),[6],7%
same,Population Membrane Permeable-Phenotype (%),[6],0%
same,Population Mitochondria Different-Phenotype (%),[6],98%
same,Population Mitotic Cells (%),[6],11%
same,Population Normal (%),[6],92%
same,Population Pyknosed Nuclei (%),[6],51%
same,Population Tubulin-Different-Phenotype (%),[6],85%
same,Total Cell Count,[6],147
same,Population Apoptotic (%),[7],52%
same,Population Fragmented Nuclei (%),[7],36%
same,Population Healthy Nuclei (%),[7],0%
same,Population Hoechst High Intensity Objects (%),[7],21%
same,Population Membrane Permeable-Phenotype (%),[7],0%
same,Population Mitochondria Different-Phenotype (%),[7],100%
same,Population Mitotic Cells (%),[7],47%
same,Population Normal (%),[7],78%
same,Population Pyknosed Nuclei (%),[7],62%
same,Total Cell Count,[7],389
same,Population Apoptotic (%),[8],86%
same,Population Fragmented Nuclei (%),[8],12%
same,Population Healthy Nuclei (%),[8],14%
same,Population Hoechst High Intensity Objects (%),[8],13%
same,Population Membrane Permeable-Phenotype (%),[8],16%
same,Population Mitochondria Different-Phenotype (%),[8],72%
same,Population Mitotic Cells (%),[8],13%
same,Population Normal (%),[8],86%
same,Population Pyknosed Nuclei (%),[8],72%
same,Population Tubulin-Different-Phenotype (%),[8],100%
same,Total Cell Count,[8],195
same,Population Apoptotic (%),[9],69%
same,Population Fragmented Nuclei (%),[9],24%
same,Population Healthy Nuclei (%),[9],1%
same,Population Hoechst High Intensity Objects (%),[9],22%
same,Population Membrane Permeable-Phenotype (%),[9],0%
same,Population Mitochondria Different-Phenotype (%),[9],0%
same,Population Mitotic Cells (%),[9],30%
same,Population Normal (%),[9],77%
same,Population Pyknosed Nuclei (%),[9],73%
same,Population Tubulin-Different-Phenotype (%),[9],66%
same,Total Cell Count,[9],209
same,Population Apoptotic (%),[10],92%
same,Population Fragmented Nuclei (%),[10],7%
same,Population Healthy Nuclei (%),[10],57%
same,Population Hoechst High Intensity Objects (%),[10],8%
same,Population Membrane Permeable-Phenotype (%),[10],4%
same,Population Mitochondria Different-Phenotype (%),[10],91%
same,Population Mitotic Cells (%),[10],8%
same,Population Normal (%),[10],91%
same,Population Pyknosed Nuclei (%),[10],34%
same,Population Tubulin-Different-Phenotype (%),[10],89%
same,Total Cell Count,[10],157
same,Population Apoptotic (%),[11],65%
same,Population Fragmented Nuclei (%),[11],45%
same,Population Healthy Nuclei (%),[11],1%
same,Population Hoechst High Intensity Objects (%),[11],22%
same,Population Membrane Permeable-Phenotype (%),[11],0%
same,Population Mitochondria Different-Phenotype (%),[11],100%
same,Population Mitotic Cells (%),[11],34%
same,Population Normal (%),[11],77%
same,Population Pyknosed Nuclei (%),[11],53%
same,Total Cell Count,[11],379
same,Population Apoptotic (%),[12],95%
same,Population Fragmented Nuclei (%),[12],12%
same,Population Healthy Nuclei (%),[12],27%
same,Population Hoechst High Intensity Objects (%),[12],14%
same,Population Membrane Permeable-Phenotype (%),[12],9%
same,Population Mitochondria Different-Phenotype (%),[12],95%
same,Population Mitotic Cells (%),[12],4%
same,Population Normal (%),[12],85%
same,Population Pyknosed Nuclei (%),[12],59%
same,Population Tubulin-Different-Phenotype (%),[12],100%
same,Total Cell Count,[12],175
